The source made the active and inactive calls. The calls are words filed in the database; no cut-off is given here.
How the values were obtained:
BT-20 [1] = assay: Growth inhibition of human BT20 after 3 weeks by soft agar colony formation assay; type: functional, cell-based
How it was run: (§1)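 Noble agar: 0.8% bottom layer; cells (1.0 × 10⁵ for MIA-PaCa-2) in medium with compound at various concentrations, mixed into 0.4% top agar. Each concentration in triplicate; 3 weeks at 37 °C, 5% CO₂. Stained with 0.05% nitroblue tetrazolium for 48 h and colonies photographed.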

BT-20 [2] = assay: Antitumor activity against human BT20 cells by trypan blue exclusion assay; type: functional, cell-based
How it was run: (§2)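 Tumour cells were grown in DMEM or RPMI with 10% fetal bovine serum and 1 unit/mL penicillin-streptomycin. They were seeded in six-well dishes at 1.0 × 10⁵ cells/mL/well, and compound was added 24 h later over a range of concentrations. After 96 h of exposure, viable cells in duplicate wells were counted by trypan blue exclusion.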

DU-145 [3] = assay: Antitumor activity against AR-negative human DU145 cells by trypan blue exclusion assay; type: functional, cell-based; how it was run: as §2
[4] = Antitumor activity against human H157 cells by trypan blue exclusion assay; type: functional, cell-based; conditions: NCI-H157; how it was run: as §2
DLD-1 = assay: Antitumor activity against human DLD1 cells by trypan blue exclusion assay; type: functional, cell-based; how it was run: as §2
Mus musculus [5] = assay: Hematotoxicity in CD1 mouse at 100 mg/kg, iv; type: organism-based; design: dose 100 mg/kg, route intravenous; conditions: in vivo
How it was run: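 CD-1 mice received 200 µL iv of PBS or drug (10 mg/mL; 100 mg/kg). Bone marrow was taken from femur and tibia 12, 24 or 48 h later. Cells were cultured in duplicate in methylcellulose with stem cell factor 50 ng/mL, IL-3 10 ng/mL, IL-6 10 ng/mL, transferrin 200 µg/mL and erythropoietin 3 units/mL. Total, myeloid and lymphoid colony-forming units were counted after 1 week.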

Rattus norvegicus [6] = assay: Hematotoxicity in rat at 100 mg/kg, iv; type: organism-based; design: dose 100 mg/kg, route intravenous; conditions: in vivo
How it was run: (§3)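 Rats were given the water-soluble phosphate form iv in single-dose and repeat-dose (28 daily injections) toxicology studies, with biochemical and cellular analysis.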

Mus musculus [7] = assay: Effect on liver damage in CD1 mouse at 100 mg/kg, iv; type: ADME, organism-based; design: dose 100 mg/kg, route intravenous; conditions: in vivo
Mus musculus [8] = assay: Neurotoxicity in CD1 mouse at 100 mg/kg, iv; type: toxicity, organism-based; design: dose 100 mg/kg, route intravenous; conditions: in vivo
Rattus norvegicus [9] = assay: Effect on liver damage in rat at 100 mg/kg, iv; type: ADME, organism-based; design: dose 100 mg/kg, route intravenous; conditions: in vivo; how it was run: as §3
Rattus norvegicus [10] = assay: Neurotoxicity in rat at 100 mg/kg, iv; type: toxicity, organism-based; design: dose 100 mg/kg, route intravenous; conditions: in vivo; how it was run: as §3
DU-145 [11] = assay: Growth inhibition of human DU145 after 3 weeks by soft agar colony formation assay; type: functional, cell-based; how it was run: as §1
MIA PaCa-2 = assay: Growth inhibition of human MiaPaCa2 cells after 3 weeks by soft agar colony formation assay; type: functional, cell-based; how it was run: as §1
BT-20 [12] = assay: Antitumor activity against human BT20 xenografted athymic NCR-nu/nu mouse at 50 mg/kg, ip after 22 days

## COc1cc(OC)c(/C=C/S(=O)(=O)Cc2ccc(OC)c(OP(=O)([O-])O)c2)c(OC)c1.[Na+]
BT-20 [1]
  Activity: Dose-dependent effect
BT-20 [2]
  IC50: 5 nM
DU-145 [3]
  IC50: 2.5 nM
[4]
  IC50: 7 nM
DLD-1
  IC50: 7 nM
Mus musculus [5]
  Activity: Non-toxic
Rattus norvegicus [6]
  Activity: Non-toxic
Mus musculus [7]
  Activity: Non-toxic
Mus musculus [8]
  Activity: Non-toxic
Rattus norvegicus [9]
  Activity: Non-toxic
Rattus norvegicus [10]
  Activity: Non-toxic
DU-145 [11]
  Activity: Dose-dependent effect
MIA PaCa-2
  Activity: Dose-dependent effect
BT-20 [12]
  Activity: Active
